Experimental data taken from ChEMBL document CHEMBL1144690, “Isolation of cytotoxic metabolites from targeted peruvian amazonian medicinal plants” (2008).
In brackets after ≈: the same amount, converted by molar mass. Activity calls are given as the source filed them. No cut-off for these calls is given here.

Legend:
[1] = system: Mycobacterium tuberculosis; test: Antimicrobial activity against Mycobacterium tuberculosis H37Rv at 25 ug/ml; format: functional, organism-based
M14 = test: Cytotoxicity against human M14 cells; format: functional
In short: (§1)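 Cells in 96-well plates exposed to serial dilutions of test sample (maximum 62.5 µg/mL for crude extract and fractions) or solvent-dilution controls for 48 h at 37 °C. Growth measured colorimetrically by sulforhodamine B staining, with percent inhibition taken against controls. GI50 is the concentration giving 50% absorbance reduction versus solvent controls, obtained by linear regression.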

HT-29 = test: Cytotoxicity against human HT29 cells; format: functional; in short: as §1
MCF7 = test: Cytotoxicity against human MCF7 cells; format: functional; in short: as §1
K562 = test: Cytotoxicity against human K562 cells; format: functional; in short: as §1
PC-3 = test: Cytotoxicity against human PC3 cells; format: functional; in short: as §1
NCI-H460 = test: Cytotoxicity against human H460 cells; format: functional; in short: as §1
Vero = test: Cytotoxicity against african green monkey Vero cells; format: functional; settings: Chlorocebus sabaeus; in short: as §1
DU-145 = test: Cytotoxicity against human DU145 cells; format: functional; in short: as §1
ME-180 = test: Cytotoxicity against human ME180 cells; format: functional; in short: as §1
[2] = system: Mycobacterium tuberculosis; test: Antimicrobial activity against Mycobacterium tuberculosis H37Rv; format: functional
In short: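 Tetrazolium microplate assay (TEMA) run in vitro against the drug-sensitive M. tuberculosis H37Rv strain.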

SMILES | Activity [1] | GI50 (M14) [µg/mL] | GI50 (HT-29) [µg/mL] | GI50 (MCF7) [µg/mL] | GI50 (K562) [µg/mL] | GI50 (PC-3) [µg/mL] | GI50 (NCI-H460) [µg/mL] | GI50 (Vero) [µg/mL] | GI50 (DU-145) [µg/mL] | GI50 (ME-180) [µg/mL] | MIC [2] [µg/mL]
COc1ccc(CCC(=O)c2c(O)cc(O)cc2OC)cc1 | inactive | 40.3 (≈ 133 µM) | 35.5 (≈ 117 µM) | 22.9 (≈ 75.7 µM) | 7.4 (≈ 24.5 µM) | 46.3 (≈ 153 µM) | 44.7 (≈ 148 µM) | 40.4 (≈ 134 µM) | 41.7 (≈ 138 µM) |  | 
Cc1cc(O)c2c(c1)C(=O)c1ccc(O)c(O)c1C2=O | inactive | 13.6 (≈ 50.3 µM) | 6.5 (≈ 24.1 µM) | 7.3 (≈ 27 µM) | 12.5 (≈ 46.3 µM) | 8.7 (≈ 32.2 µM) | 4.8 (≈ 17.8 µM) |  | 7.9 (≈ 29.2 µM) | 13.2 (≈ 48.8 µM) | 
COc1cc(O)cc(O)c1C(=O)CCc1ccc2c(c1)OCO2 | inactive | 23.4 (≈ 74 µM) | 27.6 (≈ 87.3 µM) | 18.9 (≈ 59.8 µM) | 8.4 (≈ 26.6 µM) | 24.5 (≈ 77.5 µM) | 27.4 (≈ 86.6 µM) | 28.4 (≈ 89.8 µM) | 22.4 (≈ 70.8 µM) |  | 
C=C(C)[C@@H]1CC[C@]2(C(=O)O)CC[C@]3(C)[C@H](CC[C@@H]4[C@@]5(C)CC[C@H](O)C(C)(C)[C@@H]5CC[C@]43C)[C@@H]12 [BETULINIC ACID] | inactive | 32.6 (≈ 71.4 µM) | 30.9 (≈ 67.7 µM) | > 62.5 | 10.8 (≈ 23.6 µM) | 31.3 (≈ 68.5 µM) | 29.7 (≈ 65 µM) | 30.6 (≈ 67 µM) | 35.3 (≈ 77.3 µM) | 27.8 (≈ 60.9 µM) | 
C/C=C1/CN2CC[C@@]34c5ccccc5N5/C=C6/[C@H]7C[C@@H]8N(CC[C@@]89c8ccccc8N(/C=C(/[C@H]1C[C@H]23)[C@H]54)[C@@H]69)C/C7=C/C [BISNORDIHYDROTOXIFERINE] |  | 1.6 (≈ 2.89 µM) | > 1 | 2 (≈ 3.62 µM) | < 1 | 2.1 (≈ 3.8 µM) | 1.6 (≈ 2.89 µM) | 2.7 (≈ 4.88 µM) | 4.5 (≈ 8.14 µM) | 1.9 (≈ 3.44 µM) | 12.5 (≈ 22.6 µM)
Cc1cc(O)c2c(c1)C(=O)c1cccc(O)c1C2=O [CHRYSOPHANOL] | inactive | > 62.5 | > 62.5 | > 62.5 | > 62.5 | > 62.5 | > 62.5 | > 62.5 | > 62.5 | > 62.5 | 
C[C@]12C=C[C@@]3(CC[C@H]4[C@@](C)(CCC[C@@]4(C)C(=O)O)[C@@H]3CC1)C2 [MONOGINOIC ACID] |  |  |  |  | > 62.5 |  |  |  |  |  | 
CCCCCCCCCCCCCC(=O)O[C@@H]1[C@@H](C)[C@@]2(O)[C@@H](C=C(CO)C[C@]3(O)C(=O)C(C)=C[C@@H]23)[C@@H]2C(C)(C)[C@]12OC(C)=O [PHORBOL MYRISTATE ACETATE] |  |  |  |  | 0.00012 |  |  |  |  |  | 
